Data set [1] has as its target Dual specificity tyrosine-phosphorylation-regulated kinase 1A (Homo sapiens) (UniProt Q13627). Put plainly: Inhibition of DYRK1A (unknown origin) at 1 uM relative to control. The gist of the method:
(§1)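 Kinase panel of 24 enzymes, each tested at 1 µM; percent inhibition reported as the average of two independent data points.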

Data set [2] addresses CYP2C19 (Homo sapiens, UniProt P33261). Put plainly: Inhibition of CYP2C19 (unknown origin) at 10 uM relative to control. The class given is ADME. The gist of the method: (§2)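 CYP1A2, 2C9, 2C19, 2D6 and 3A4 inhibition measured at 10 µM test compound in duplicate; percent inhibition reported.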
The target in data set [3] is Serine/threonine-protein kinase PAK 1 (Homo sapiens) (UniProt Q13153). Description: Inhibition of recombinant human N-terminal GST/His6-tagged PAK1 (M1 to H545 residues) expressed in Sf9 insect cells at 1 uM using tetra(LRRWSLG) as substrate by filter binding method relative to control. The essentials: (§3)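 Single-point screen at 1 µM in a 24-kinase panel run externally; each value is the average of two independent data points. The detailed assay conditions are given only on the provider's site.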

Data set [4] has as its target Casein kinase I isoform alpha (Homo sapiens) (UniProt P48729). Description: Inhibition of recombinant human N-terminal GST/HIS6-tagged CK1alpha (M1 to F365 residues) expressed in Sf9 insect cells at 1 uM using casein as substrate by fliter binding assay relative to control. The gist of the method: as §1
The target of data set [5] is CYP2C9 (Homo sapiens, UniProt P11712). Put plainly: Inhibition of CYP2C9 (unknown origin) at 10 uM relative to control. The class given is ADME. The gist of the method:
as §2

For data set [6], the target named is Mast/stem cell growth factor receptor Kit (Homo sapiens) (UniProt P10721). Put plainly: Inhibition of recombinant human N-terminal GST/His6-tagged KIT (T544 to V976 residues) expressed in Sf9 insect cells at 1 uM using TRK-C-derived peptide as substrate by filter binding method relative to control. The essentials: as §1
The target of data set [7] is Proto-oncogene tyrosine-protein kinase Src (Homo sapiens) (UniProt P12931). Put plainly: Inhibition of human SRC at 1 uM using poly(Glu,Tyr)4:1 as substrate by filter binding method relative to control. The essentials:
as §1

Data set [8] concerns the target RAC-beta serine/threonine-protein kinase (Homo sapiens) (UniProt P31751). Description: Inhibition of human AKT2 at 1 uM by filter binding assay relative to control. The essentials:
as §1

The test system of data set [9] is Serine/threonine-protein kinase B-raf (Homo sapiens), P15056 [V600E]. Description: Inhibition of recombinant human N-terminal GST/HIS6-tagged BRAF V600E mutant (Q417 to H766 residues) expressed in Sf9 insect cells at 1 uM using MEK1-KM as substrate by fliter binding assay relative to control. The gist of the method:
as §1

Data set [10] concerns the target CDK8/Cyclin C (Homo sapiens) (UniProt P49336+P24863). Description: Inhibition of recombinant human N-terminal GST/HIS6-tagged CDK8 (M1 to Y463 residues)/human N-terminal His6-tagged Cyclin C (M1 to S283 residues) expressed in Sf9 insect cells at 1 uM using RBER-IRStide as substrate by fliter binding assay relative to control. The essentials:
as §1

Data set [11] addresses T1, CYP1A2 (Homo sapiens, UniProt P05177).
T1 sequence (P05177 whole entry): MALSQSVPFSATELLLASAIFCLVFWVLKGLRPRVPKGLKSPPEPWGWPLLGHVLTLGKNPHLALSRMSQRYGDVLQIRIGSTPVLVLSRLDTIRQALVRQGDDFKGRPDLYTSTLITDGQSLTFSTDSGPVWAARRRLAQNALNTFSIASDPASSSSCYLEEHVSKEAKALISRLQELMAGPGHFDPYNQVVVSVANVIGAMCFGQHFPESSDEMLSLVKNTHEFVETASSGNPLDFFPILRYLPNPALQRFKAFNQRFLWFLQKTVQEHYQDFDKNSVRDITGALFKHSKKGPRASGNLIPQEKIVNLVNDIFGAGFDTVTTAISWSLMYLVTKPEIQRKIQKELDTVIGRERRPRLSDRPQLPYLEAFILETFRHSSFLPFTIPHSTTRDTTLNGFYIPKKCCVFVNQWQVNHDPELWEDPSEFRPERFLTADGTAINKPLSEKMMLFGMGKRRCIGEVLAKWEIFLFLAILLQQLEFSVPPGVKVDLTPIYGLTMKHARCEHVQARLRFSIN
Put plainly: Inhibition of CYP1A2 (unknown origin) at 10 uM relative to control. The class given is ADME. The essentials: as §2

In data set [12] the target is T2, 3-phosphoinositide-dependent protein kinase 1 (Homo sapiens) (UniProt O15530).
T2 sequence (whole entry): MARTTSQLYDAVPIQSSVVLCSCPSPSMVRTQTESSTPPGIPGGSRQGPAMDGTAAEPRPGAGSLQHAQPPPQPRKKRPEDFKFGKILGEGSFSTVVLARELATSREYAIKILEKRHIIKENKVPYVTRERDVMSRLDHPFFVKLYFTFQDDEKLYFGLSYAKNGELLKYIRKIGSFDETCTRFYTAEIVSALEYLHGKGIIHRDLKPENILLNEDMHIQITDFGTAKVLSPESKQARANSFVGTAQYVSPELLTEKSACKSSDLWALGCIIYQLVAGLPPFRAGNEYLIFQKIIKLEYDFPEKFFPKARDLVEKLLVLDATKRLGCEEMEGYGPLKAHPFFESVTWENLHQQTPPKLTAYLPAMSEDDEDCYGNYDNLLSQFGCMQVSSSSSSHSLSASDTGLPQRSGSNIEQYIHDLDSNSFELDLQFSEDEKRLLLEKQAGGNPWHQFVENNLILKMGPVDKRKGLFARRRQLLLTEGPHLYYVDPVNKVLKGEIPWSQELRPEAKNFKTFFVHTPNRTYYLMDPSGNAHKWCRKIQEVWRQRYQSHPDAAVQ
Description: Inhibition of recombinant human N-terminal His6-tagged PDK1 (M1 to M460 residues) expressed in Sf9 insect cells at 1 uM using LRRWSLG as substrate by filter binding method relative to control. The gist of the method: as §3

The target in data set [13] is Fibroblast growth factor receptor 1 (Homo sapiens) (UniProt P11362). Put plainly: Inhibition of recombinant human N-terminal GST/His6-tagged FGFR1 (G400 to R820 residues) expressed in Sf9 insect cells at 1 uM using poly(Glu,Tyr)4:1 as substrate by filter binding method relative to control. The essentials: as §1
The target in data set [14] is Epidermal growth factor receptor (Homo sapiens) (UniProt P00533). Put plainly: Inhibition of recombinant human N-terminal GST/His6-tagged EGFR (H672 to A1210 residues) expressed in Sf9 insect cells at 1 uM using TRK-C-derived peptide as substrate by filter binding method relative to control. The gist of the method: as §1
For data set [15], the target named is Hepatocyte growth factor receptor (Homo sapiens) (UniProt P08581). Description: Inhibition of recombinant human N-terminal GST/His6-tagged MET (K956 to S1390 residues) expressed in Sf9 insect cells at 1 uM using TRK-C-derived peptide as substrate by filter binding method relative to control. The gist of the method:
as §3

In data set [16] the target is Phosphatidylinositol 4,5-bisphosphate 3-kinase catalytic subunit gamma isoform (Homo sapiens, UniProt P48736). Description: Inhibition of recombinant full-length human N-terminal His6-tagged p110gamma expressed in baculovirus infected Sf21 insect cells using PIP2 as substrate by HTRF assay. The following applies: read-out: Ki(app). (TR-FRET usually uses a lanthanide donor and a delayed reading to cut background.)

Each structure is given as a SMILES string.

Fibroblast growth factor receptor 1 (Homo sapiens), sequence (P11362 22-822 limits assumed): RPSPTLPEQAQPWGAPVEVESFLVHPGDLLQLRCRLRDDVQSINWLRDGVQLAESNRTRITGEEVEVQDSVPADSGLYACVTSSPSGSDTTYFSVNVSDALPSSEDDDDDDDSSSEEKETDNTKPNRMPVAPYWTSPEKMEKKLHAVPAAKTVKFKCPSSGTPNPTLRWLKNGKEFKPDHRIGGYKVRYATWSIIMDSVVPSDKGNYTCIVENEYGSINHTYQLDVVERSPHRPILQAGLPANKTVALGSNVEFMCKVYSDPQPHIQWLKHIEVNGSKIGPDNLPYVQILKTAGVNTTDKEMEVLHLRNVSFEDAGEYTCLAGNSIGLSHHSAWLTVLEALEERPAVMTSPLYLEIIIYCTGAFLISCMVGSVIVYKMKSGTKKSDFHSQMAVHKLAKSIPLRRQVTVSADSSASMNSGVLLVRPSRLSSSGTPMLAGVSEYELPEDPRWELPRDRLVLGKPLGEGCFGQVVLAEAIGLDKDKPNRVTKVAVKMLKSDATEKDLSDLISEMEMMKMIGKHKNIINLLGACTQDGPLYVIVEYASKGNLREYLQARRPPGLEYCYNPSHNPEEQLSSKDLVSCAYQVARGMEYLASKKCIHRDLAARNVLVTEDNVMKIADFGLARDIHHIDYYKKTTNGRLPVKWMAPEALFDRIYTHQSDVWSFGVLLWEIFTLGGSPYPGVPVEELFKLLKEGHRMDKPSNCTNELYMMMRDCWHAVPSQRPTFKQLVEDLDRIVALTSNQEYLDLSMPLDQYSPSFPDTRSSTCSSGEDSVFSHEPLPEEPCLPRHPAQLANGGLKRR
CYP2C19, sequence (P33261 whole entry, the tested form may be a part): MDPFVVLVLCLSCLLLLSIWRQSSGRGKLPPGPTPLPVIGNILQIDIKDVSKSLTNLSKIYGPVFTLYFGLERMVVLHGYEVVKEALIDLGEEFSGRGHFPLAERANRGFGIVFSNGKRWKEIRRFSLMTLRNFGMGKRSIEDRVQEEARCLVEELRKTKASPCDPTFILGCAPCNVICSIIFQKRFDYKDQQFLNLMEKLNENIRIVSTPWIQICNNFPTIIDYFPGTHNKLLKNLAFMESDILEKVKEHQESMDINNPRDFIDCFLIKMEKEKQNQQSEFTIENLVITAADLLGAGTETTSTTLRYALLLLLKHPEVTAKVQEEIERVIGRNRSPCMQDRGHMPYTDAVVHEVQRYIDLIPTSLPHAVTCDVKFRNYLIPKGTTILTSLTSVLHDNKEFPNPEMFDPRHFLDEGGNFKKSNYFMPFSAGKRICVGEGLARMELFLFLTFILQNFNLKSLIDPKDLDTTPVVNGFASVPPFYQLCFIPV
Mast/stem cell growth factor receptor Kit (Homo sapiens), sequence (P10721 whole entry, the tested form may be a part): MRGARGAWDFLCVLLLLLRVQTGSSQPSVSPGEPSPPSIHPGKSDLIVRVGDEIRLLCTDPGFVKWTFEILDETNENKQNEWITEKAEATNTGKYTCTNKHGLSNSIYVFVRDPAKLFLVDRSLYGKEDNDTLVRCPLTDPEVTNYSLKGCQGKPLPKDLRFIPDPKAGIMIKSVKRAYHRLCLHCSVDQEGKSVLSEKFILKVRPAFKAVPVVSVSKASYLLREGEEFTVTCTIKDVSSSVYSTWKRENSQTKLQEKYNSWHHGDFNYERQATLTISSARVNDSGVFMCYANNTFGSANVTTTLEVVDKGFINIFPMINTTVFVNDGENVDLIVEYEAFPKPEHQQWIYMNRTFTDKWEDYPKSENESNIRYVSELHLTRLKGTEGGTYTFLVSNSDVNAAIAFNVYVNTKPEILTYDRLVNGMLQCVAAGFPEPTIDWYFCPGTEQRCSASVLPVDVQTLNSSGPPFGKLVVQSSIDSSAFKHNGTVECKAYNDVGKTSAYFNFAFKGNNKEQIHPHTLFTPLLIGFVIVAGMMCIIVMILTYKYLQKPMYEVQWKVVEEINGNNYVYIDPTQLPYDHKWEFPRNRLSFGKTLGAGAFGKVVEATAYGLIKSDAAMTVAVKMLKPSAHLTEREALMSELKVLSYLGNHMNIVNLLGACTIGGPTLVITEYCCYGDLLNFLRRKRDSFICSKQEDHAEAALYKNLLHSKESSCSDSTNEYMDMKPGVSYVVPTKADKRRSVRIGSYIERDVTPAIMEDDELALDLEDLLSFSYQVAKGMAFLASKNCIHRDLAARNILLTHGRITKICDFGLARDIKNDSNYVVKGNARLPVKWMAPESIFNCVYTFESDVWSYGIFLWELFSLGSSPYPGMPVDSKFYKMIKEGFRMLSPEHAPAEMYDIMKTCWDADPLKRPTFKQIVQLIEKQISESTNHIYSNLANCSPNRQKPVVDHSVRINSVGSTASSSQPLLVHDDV
Epidermal growth factor receptor (Homo sapiens), sequence (P00533 whole entry, the tested form may be a part): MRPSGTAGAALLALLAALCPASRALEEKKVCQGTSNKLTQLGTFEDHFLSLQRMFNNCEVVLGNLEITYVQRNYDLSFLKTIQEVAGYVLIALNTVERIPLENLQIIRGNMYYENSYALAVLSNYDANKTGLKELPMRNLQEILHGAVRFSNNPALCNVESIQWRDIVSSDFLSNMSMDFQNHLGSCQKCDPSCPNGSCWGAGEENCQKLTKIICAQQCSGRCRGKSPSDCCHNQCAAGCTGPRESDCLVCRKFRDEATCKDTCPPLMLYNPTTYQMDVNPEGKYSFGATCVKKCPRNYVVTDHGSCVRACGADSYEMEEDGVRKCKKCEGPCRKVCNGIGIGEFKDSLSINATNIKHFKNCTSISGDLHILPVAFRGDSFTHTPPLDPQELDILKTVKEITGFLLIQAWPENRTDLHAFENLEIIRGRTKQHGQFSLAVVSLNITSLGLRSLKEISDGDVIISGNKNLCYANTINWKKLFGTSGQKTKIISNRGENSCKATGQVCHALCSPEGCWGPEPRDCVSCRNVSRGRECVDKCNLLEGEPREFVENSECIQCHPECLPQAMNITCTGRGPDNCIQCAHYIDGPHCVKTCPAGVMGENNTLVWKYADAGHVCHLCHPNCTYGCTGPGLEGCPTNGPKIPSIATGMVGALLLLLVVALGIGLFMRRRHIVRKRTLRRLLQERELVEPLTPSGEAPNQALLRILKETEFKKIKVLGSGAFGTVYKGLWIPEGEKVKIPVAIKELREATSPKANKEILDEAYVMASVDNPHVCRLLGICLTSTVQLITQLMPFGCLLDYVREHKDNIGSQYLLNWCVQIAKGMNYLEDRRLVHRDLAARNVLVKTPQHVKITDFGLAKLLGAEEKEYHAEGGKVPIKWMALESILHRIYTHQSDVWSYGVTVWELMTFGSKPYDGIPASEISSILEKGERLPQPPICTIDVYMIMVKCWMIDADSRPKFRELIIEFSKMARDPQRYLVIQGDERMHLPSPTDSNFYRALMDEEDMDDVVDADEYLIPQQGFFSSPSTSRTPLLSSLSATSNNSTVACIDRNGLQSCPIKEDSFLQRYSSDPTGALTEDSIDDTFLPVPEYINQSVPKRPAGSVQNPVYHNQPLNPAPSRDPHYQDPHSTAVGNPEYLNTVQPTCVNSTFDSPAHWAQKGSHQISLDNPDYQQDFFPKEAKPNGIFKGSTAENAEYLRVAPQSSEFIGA
Hepatocyte growth factor receptor (Homo sapiens), sequence (P08581 whole entry, the tested form may be a part): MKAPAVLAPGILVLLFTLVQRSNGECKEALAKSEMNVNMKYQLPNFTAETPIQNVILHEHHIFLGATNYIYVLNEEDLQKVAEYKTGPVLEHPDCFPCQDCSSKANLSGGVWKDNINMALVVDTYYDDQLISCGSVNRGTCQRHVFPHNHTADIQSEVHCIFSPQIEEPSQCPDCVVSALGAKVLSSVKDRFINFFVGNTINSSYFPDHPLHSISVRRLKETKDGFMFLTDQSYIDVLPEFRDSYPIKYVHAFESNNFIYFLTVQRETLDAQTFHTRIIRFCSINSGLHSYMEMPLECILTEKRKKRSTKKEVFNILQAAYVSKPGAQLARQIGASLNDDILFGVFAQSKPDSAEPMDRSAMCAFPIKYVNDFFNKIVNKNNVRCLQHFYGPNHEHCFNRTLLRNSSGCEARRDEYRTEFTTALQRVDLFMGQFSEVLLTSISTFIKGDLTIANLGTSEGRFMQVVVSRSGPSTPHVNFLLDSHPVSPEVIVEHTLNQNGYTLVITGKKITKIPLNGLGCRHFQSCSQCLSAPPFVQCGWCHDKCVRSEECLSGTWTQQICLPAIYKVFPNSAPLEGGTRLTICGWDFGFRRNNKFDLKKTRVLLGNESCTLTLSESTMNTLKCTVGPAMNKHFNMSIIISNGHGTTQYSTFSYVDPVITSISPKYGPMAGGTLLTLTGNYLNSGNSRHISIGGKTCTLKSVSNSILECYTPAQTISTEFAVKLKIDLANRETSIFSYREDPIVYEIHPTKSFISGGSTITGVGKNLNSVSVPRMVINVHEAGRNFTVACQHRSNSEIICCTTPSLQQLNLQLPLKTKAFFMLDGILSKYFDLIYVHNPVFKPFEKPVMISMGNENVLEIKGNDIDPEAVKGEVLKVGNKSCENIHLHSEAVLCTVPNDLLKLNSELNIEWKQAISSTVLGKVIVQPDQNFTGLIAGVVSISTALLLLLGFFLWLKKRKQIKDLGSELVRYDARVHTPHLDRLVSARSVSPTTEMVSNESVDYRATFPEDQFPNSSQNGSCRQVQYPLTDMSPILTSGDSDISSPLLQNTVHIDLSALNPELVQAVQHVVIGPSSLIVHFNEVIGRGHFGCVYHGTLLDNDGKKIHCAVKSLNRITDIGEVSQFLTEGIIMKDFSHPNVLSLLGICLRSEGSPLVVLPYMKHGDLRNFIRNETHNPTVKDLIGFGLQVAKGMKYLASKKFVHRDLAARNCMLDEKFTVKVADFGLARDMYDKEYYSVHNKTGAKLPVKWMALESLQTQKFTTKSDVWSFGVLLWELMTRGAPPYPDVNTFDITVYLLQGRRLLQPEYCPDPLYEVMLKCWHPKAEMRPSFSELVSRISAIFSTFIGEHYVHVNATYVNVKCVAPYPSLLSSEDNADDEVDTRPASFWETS

The term inhibition denotes the drop in the measured response relative to a control, in per cent. For `CS(=O)(=O)N1CCN(Cc2nc3c(N4CCOCC4)nc(-c4cnc(N)nc4)cn3n2)CC1`, the inhibition in [1], in data set [3], in [4], in data set [6], in data set [7] and in data set [8] was less than 25% throughout. In addition, the inhibition in [9], in data set [10], in data set [12], in data set [13], in data set [14] and in data set [15] was less than 25% each time. The inhibition at 10 µM in data set [2], in [5] and in [11] was less than 25% in each case.
Take `CS(=O)(=O)N1CCN(Cc2nc3c(N4CCOCC4)nc(-c4cnc(N)nc4)c(Cl)n3n2)CC1`: the inhibition in data set [1], in data set [3], in data set [4], in data set [6], in data set [7] and in [8] was less than 25% throughout. Moreover, the inhibition in data set [9], in [10], in data set [12], in data set [13], in [14] and in [15] was less than 25% each time. In addition, the inhibition at 10 µM in data set [2], in data set [5] and in data set [11] was less than 25% in each case. For the same molecule, in [16], the Ki was 42.4 nM.
For the molecule `CS(=O)(=O)N1CCN(Cc2cn3nc(-c4cnc(N)nc4)nc(N4CCOCC4)c3n2)CC1`, the inhibition in [1], in data set [3], in data set [4], in data set [6], in data set [7] and in data set [8] was less than 25% throughout. The inhibition in data set [9], in data set [10], in [12], in data set [13], in data set [14] and in data set [15] was less than 25% in each case. For the same molecule, the inhibition at 10 µM in data set [2], in data set [5] and in [11] was less than 25% each time. The Ki in data set [16] turned out to be 40.6 nM.
`CS(=O)(=O)N1CCN(Cc2cc3c(N4CCOCC4)nc(-c4cnc(N)nc4)cn3n2)CC1`: the inhibition in data set [1], in data set [3], in data set [4], in data set [6], in data set [7] and in data set [8] was less than 25% in each case. In addition, the inhibition in data set [9], in data set [10], in [12], in [13], in [14] and in data set [15] was less than 25% in each case. The inhibition at 10 µM in [2], in data set [5] and in [11] was less than 25% in each case. Also, the Ki in data set [16] stood at 49.1 nM.

The values above are taken from ChEMBL document CHEMBL4177600, “Identification of novel PI3K inhibitors through a scaffold hopping strategy” (Bioorg Med Chem Lett, 2017).
